ChEMBL document CHEMBL5096220, “Selective Inhibition of the Periodontal Pathogen Porphyromonas gingivalis by Third-Generation Zafirlukast Derivatives” (J Med Chem, 2022)
Active and inactive are the calls of the source. No cut-off for these calls is given here.

Experiments:
[1] = tested on: Erythrocyte; assay: Hemolytic activity in mouse RBC upto 100 uM incubated for 1 hr; type: toxicity, cell-based
In short: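 Murine red blood cells incubated with compound at 3.13 to 100 μM for 1 h at 37 °C. PBS only was the negative control; Triton X-100 (1% v/v) set 100% hemolysis.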

[2] = tested on: Actinomyces naeslundii; assay: Antibacterial activity against Actinomyces naeslundii ATCC 49340 assessed as growth inhibition at 100 uM measured after 24 hrs by WST-1 assay relative to control; type: functional; set-up: scale not given: the % may be the effect or the level left
In short: (§1)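 A. naeslundii ATCC 49340 (anaerobic) and S. sanguinis ATCC 10556 (aerobic) were grown in BHI with 5 μg/mL hemin and 1 μg/mL menadione to log phase, 10^8 cells/well. They were exposed to 1, 10 or 100 μM for 24 h, then WST-1 was added. […] Controls: DMSO, penicillin/streptomycin 1X.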

[3] = tested on: Porphyromonas gingivalis; assay: Bactericidal activity against Porphyromonas gingivalis ATCC 33277 assessed as reduction in colony formation at 100 uM measured 24 hrs […] relative to control; type: functional; set-up: scale not given: the % may be the effect or the level left; conditions: in the assay text read “CFU assay” for “safranin staining”
In short: (§2)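 P. gingivalis ATCC 33277 (10^8/well) was grown anaerobically in supplemented BHI and treated 24 h at 1, 10 or 100 μM in DMSO. Cultures were diluted 1:400 and plated on blood agar; colonies were counted after 5 days anaerobic incubation. % inhibition was based on CFUs/mL vs medium-only cultures, three independent replicates. Controls: tetracycline 2.81 μM, DMSO.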

[4] = tested on: Fusobacterium nucleatum; assay: Antibacterial activity against Fusobacterium nucleatum ATCC 25586 assessed as growth inhibition at 100 uM measured after 24 hrs by WST-1 assay relative to control; type: functional; set-up: scale not given: the % may be the effect or the level left
In short: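 F. nucleatum ATCC 25586 was grown anaerobically in hemin/menadione-supplemented BHI to log phase, 10^8 cells/well. Treatment was 1, 10 or 100 μM for 24 h. WST-1 absorbance at 405 nm was read 30 min after reagent addition. % inhibition was calculated vs medium-only cultures, six independent replicates. Controls: DMSO, tetracycline 2.81 μM.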

[5] = tested on: Porphyromonas gingivalis; assay: Antibacterial activity against Porphyromonas gingivalis ATCC 33277 assessed as growth inhibition at 100 uM measured after 30 mins by WST-1 assay relative to control; type: functional; set-up: scale not given: the % may be the effect or the level left
In short: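 P. gingivalis ATCC 33277 (10^8 cells/well) was grown to log phase in supplemented BHI under anaerobic conditions and incubated 24 h with treatments. WST-1 A405 was read 30 min after reagent addition. Growth inhibition was calculated relative to medium-only cultures, six independent replicates per condition.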

[6] = tested on: Streptococcus sanguinis; assay: Antibacterial activity against Streptococcus sanguinis ATCC 10556 assessed as growth inhibition at 100 uM measured after 24 hrs by WST-1 assay relative to control; type: functional; set-up: scale not given: the % may be the effect or the level left; in short: as §1
[7] = tested on: HEK293; assay: Cytotoxicity against HEK293 cells assessed as cell survival rate upto 31.3 microg/ml measured after 24 hrs by resazurin dye based analysis; type: functional; conditions: Homo sapiens, dose <= 31.3 µg/ml
In short: (§3)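 HEK-293 and HepG2 cells were maintained in DMEM with 10% FBS and 1% Pen/Strep at 37 °C, 5% CO2. Compounds were tested over 0–62.6 μg/mL. Survival values above 100% were normalized to 100%.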

[8] = tested on: Porphyromonas gingivalis; assay: Antibacterial activity against Porphyromonas gingivalis ATCC 33277 assessed as growth inhibition at 25 uM measured after 24 hrs by WST-1 assay relative to control; type: functional; set-up: scale not given: the % may be the effect or the level left
In short: (§4)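 Log-phase P. gingivalis ATCC 33277 was grown anaerobically in hemin/menadione-supplemented BHI, 10^8 cells/well, and treated for 24 h (DMSO vehicle). […] Derivatives: six independent replicates; controls: 42 replicates.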

[9] = tested on: Porphyromonas gingivalis; assay: Antibacterial activity against Porphyromonas gingivalis ATCC 33277 assessed as growth inhibition at 50 uM measured after 24 hrs by WST-1 assay relative to control; type: functional; set-up: scale not given: the % may be the effect or the level left; in short: as §4
[10] = tested on: Porphyromonas gingivalis; assay: Antibiofilm activity against Porphyromonas gingivalis ATCC 33277 assessed as inhibition of biofilm at 100 uM measured after 48 hrs by safranin staining relative to control; type: functional; set-up: scale not given: the % may be the effect or the level left
In short: (§5)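 Biofilm formation: P. gingivalis ATCC 33277 (10^8 cells/well) was grown in supplemented BHI under anaerobic conditions with gentle shaking, exposed to 10, 25, 50 or 100 μM for 48 h. Biomass was stained with 0.1% safranin and A492 measured. Biofilm growth % = 100×OD treated/OD DMSO control. Positive controls: tetracycline 2.81 μM.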

[11] = Hemolytic activity in mouse RBC at 100 uM incubated for 1 hr; type: toxicity, cell-based, Erythrocyte; conditions: mouse red blood cells (erythrocytes), read-out: Activity
In short: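 Murine red blood cells were incubated 1 h at 37 °C with compounds at 3.13–100 μM. PBS served as the negative control and Triton X-100 (1% v/v) as the 100% hemolysis reference.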

[12] = Hemolytic activity in mouse RBC at 27 microg/ml incubated for 1 hr; type: toxicity, cell-based, Erythrocyte; conditions: mouse red blood cells (erythrocytes), at 27 µg/mL, read-out: Activity
[13] = tested on: Porphyromonas gingivalis; assay: Bactericidal activity against Porphyromonas gingivalis ATCC 33277 assessed as reduction in colony formation at 10 uM measured 24 hrs by safranin staining relative to control; type: functional; conditions: in the assay text read “CFU assay” for “safranin staining”; in short: as §2
[14] = tested on: Porphyromonas gingivalis; assay: Antibacterial activity against Porphyromonas gingivalis assessed as reduction of CFU at 10 uM incubated for 5 days measured by […]; type: functional, organism-based; conditions: time 5.0 day; in short: as §2
[15] = tested on: HepG2; assay: Cytotoxicity against human HepG2 cells assessed as cell survival rate at upto 31.3 to 62.6 microg/ml measured after 24 hrs by resazurin dye based analysis relative to control; type: functional; conditions: dose 31.3-62.6 µg/ml, at 31.3 to 62.6 µg/mL; in short: as §3
[16] = Cytotoxicity against human OKF6 cells assessed as morphological change at 100 uM […]; type: toxicity, cell-based; conditions: okf6, 100 µM
In short: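 OKF6 oral keratinocytes were treated 24 h at 10 or 100 μM. Cell morphology and density were examined by microscopy across the entire well. Controls: medium, 1% DMSO, staurosporine 8 μM.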

[17] = tested on: Porphyromonas gingivalis; assay: Antibacterial activity against Porphyromonas gingivalis ATCC 33277 assessed as growth inhibition at 1 uM measured after 24 hrs by WST-1 assay relative to control; type: functional; set-up: scale not given: the % may be the effect or the level left; in short: as §4
[18] = tested on: Porphyromonas gingivalis; assay: Antibacterial activity against Porphyromonas gingivalis ATCC 33277 assessed as growth inhibition at 10 uM measured after 24 hrs by WST-1 assay relative to control; type: functional; set-up: scale not given: the % may be the effect or the level left; in short: as §4
[19] = Cytotoxicity against human OKF6 cells assessed as reduction in cell viability at 10 uM by Annexin V-FITC/PI staining based flow cytometric analysis relative to control; type: toxicity; conditions: okf6, 10 µM
In short: (§6)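 OKF6 keratinocytes were exposed 24 h to 10 or 100 μM. Apoptosis/necrosis was assessed by FITC-Annexin V staining and flow cytometry, ≥10,000 events per condition, in duplicate across two independent experiments. Controls: medium, 1% DMSO, staurosporine 8 μM.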

[20] = tested on: Porphyromonas gingivalis; assay: Antibacterial activity against Porphyromonas gingivalis at 100 uM incubated for 5 days measured by […] relative to control; type: functional; conditions: dose 10 µM; time 5 day; in the assay text read “10 uM” for “100 uM”; in short: as §2
[21] = Cytotoxicity against human OKF6 cells assessed as reduction in cell viability at 100 uM by Annexin V-FITC/PI staining based flow cytometric analysis relative to control; type: toxicity; conditions: okf6, 100 µM; in short: as §6
[22] = tested on: Porphyromonas gingivalis; assay: Antibiofilm activity against Porphyromonas gingivalis ATCC 33277 assessed as inhibition of biofilm at 50 uM measured after 48 hrs by safranin staining relative to control; type: functional; set-up: scale not given: the % may be the effect or the level left; in short: as §5
[23] = tested on: Porphyromonas gingivalis; assay: Antibacterial activity against Porphyromonas gingivalis ATCC 33277 assessed as growth inhibition at 1 to 100 uM measured after 24 hrs by WST-1 assay relative to control; type: functional; set-up: scale not given: the % may be the effect or the level left; conditions: dose 1-100 µM; in short: as §4
[24] = tested on: Porphyromonas gingivalis; assay: Antibiofilm activity against Porphyromonas gingivalis ATCC 33277 assessed as inhibition of biofilm at 10 to 100 uM measured after 48 hrs by safranin staining relative to control; type: functional; set-up: scale not given: the % may be the effect or the level left; conditions: dose 10-100 µM; in short: as §5
[25] = tested on: Porphyromonas gingivalis; assay: Antibiofilm activity against Porphyromonas gingivalis ATCC 33277 assessed as inhibition of biofilm at 25 uM measured after 48 hrs by safranin staining relative to control; type: functional; set-up: scale not given: the % may be the effect or the level left; in short: as §5
[26] = tested on: Porphyromonas gingivalis; assay: Antibiofilm activity against Porphyromonas gingivalis ATCC 33277 assessed as inhibition of biofilm at 10 uM measured after 48 hrs by safranin staining relative to control; type: functional; set-up: scale not given: the % may be the effect or the level left; in short: as §5

CCCn1cc(Cc2ccc(OC)c(C(=O)NS(=O)(=O)c3ccccc3F)c2)c2cc([N+](=O)[O-])ccc21
Activity [1]: <= 25%

CCCCn1cc(Cc2ccc(OC)c(C(=O)NS(=O)(=O)c3ccccc3F)c2)c2cc([N+](=O)[O-])ccc21
Activity [1]: <= 25%

COc1ccc(Cc2cn(C)c3ccc([N+](=O)[O-])cc23)cc1C(=O)NS(=O)(=O)c1c(F)cccc1F
Activity [2]: 40% | Activity [3]: 100% | Activity [4]: 76% | Activity [5]: 61% | Activity [6]: 40%

COc1cc(C(=O)NS(=O)(=O)c2ccccc2C)ccc1Cc1cn(C)c2ccc(NC(=O)OC3CCCC3)cc12 [ZAFIRLUKAST]
Activity [7]: Not toxic | Activity [8]: 74% | Activity [9]: 88% | Activity [10]: 58% | hemolysis at 1 h, 100 µM [11]: 72%

COc1ccc(Cc2cn(CC(C)C)c3ccc([N+](=O)[O-])cc23)cc1C(=O)NS(=O)(=O)c1ccc([N+](=O)[O-])cc1
Activity [3]: 100% | Activity [5]: 73%

C[C@@H]1[C@H](O)[C@@H](C)/C=C/C=C/C=C/C=C/C=C/C=C/C=C/[C@H](O[C@@H]2O[C@H](C)[C@@H](O)[C@H](N)[C@@H]2O)C[C@@H]2O[C@](O)(C[C@@H](O)C[C@@H](O)[C@H](O)CC[C@@H](O)C[C@@H](O)CC(=O)O[C@H]1C)C[C@H](O)[C@H]2C(=O)O [AMPHOTERICIN B]
hemolysis at 1 h, 27 microg/ml [12]: 0%

COc1ccc(Cc2cn(C)c3ccc([N+](=O)[O-])cc23)cc1C(=O)NS(=O)(=O)c1ccccc1Br
Activity [13]: Active | Activity [14]: Active | Activity [3]: 100% | Activity [15]: >76% | Activity [16]: Toxic | Activity [5]: 61%

CCn1cc(Cc2ccc(OC)c(C(=O)NS(=O)(=O)c3ccc([N+](=O)[O-])cc3)c2)c2cc([N+](=O)[O-])ccc21
Activity [17]: 6% | Activity [13]: 19% | Activity [3]: 100% | Activity [18]: 77%

CCCCn1cc(Cc2ccc(OC)c(C(=O)NS(=O)(=O)c3ccc([N+](=O)[O-])cc3)c2)c2cc([N+](=O)[O-])ccc21
Activity [3]: 100% | Activity [19]: 63% | Activity [20]: 71% | Activity [21]: 23% | Activity [22]: 63% | Activity [18]: 77% | Activity [10]: 57% | Activity [1]: <= 15% | Activity [23]: 69%

COc1ccc(Cc2cn(C)c3ccc([N+](=O)[O-])cc23)cc1C(=O)NS(=O)(=O)c1ccc([N+](=O)[O-])cc1
Activity [24]: 86% | Activity [17]: 0% | Activity [13]: Active | Activity [3]: 100% | Activity [18]: 63%

COc1ccc(Cc2cn(C)c3ccc([N+](=O)[O-])cc23)cc1C(=O)NS(=O)(=O)c1ccccc1F
Activity [13]: 96% | Activity [3]: 100% | Activity [15]: >76% | Activity [5]: 61% | Activity [25]: 52%

CN(C)[C@@H]1C(O)=C(C(N)=O)C(=O)[C@@]2(O)C(O)=C3C(=O)c4c(O)cccc4[C@@](C)(O)[C@H]3C[C@@H]12 [TETRACYCLINE]
Activity [10]: 57%

CCCn1cc(Cc2ccc(OC)c(C(=O)NS(=O)(=O)c3ccc([N+](=O)[O-])cc3)c2)c2cc([N+](=O)[O-])ccc21
Activity [3]: 100% | Activity [18]: 77% | Activity [1]: <= 15% | Activity [23]: 60%

COc1ccc(Cc2cn(C)c3ccc([N+](=O)[O-])cc23)cc1C(=O)NS(=O)(=O)c1ccccc1Cl
Activity [13]: Active | Activity [14]: Active | Activity [3]: 100% | Activity [19]: 9% | Activity [15]: >76% | Activity [16]: Toxic | Activity [21]: 5% | Activity [5]: 61% | Activity [22]: 58% | Activity [25]: 55% | Activity [26]: 53%
